In the library only some 1.3% were active in any assay of this set; here they are far more common.
CSN inh: blocks human CSN-mediated cullin deneddylation | inhibition, % at 12.5 µM | actives 0.38% (n = 360,000) | Purified CSN, SCF-Nedd8-OG deneddylation, fluorescence polarization | Q92905;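 active = pattern-corrected inhibition above about 35%, with an unprinted fluorescence ratio check between 0.5 and 1.5, limit read from the data, passing the limit was not always enough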
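Detection – fluorescence polarization · System – HEK293T-derived human Csn5 enzyme · Controls – substrate-only high control, full reaction low control · Timing – 90 min, room temperature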
XiGFP reactiv: reactivates the inactive X chromosome in mouse fibroblasts. actives 0.055% (n = 360,000). AID 743238. XiGFP mouse fibroblasts, % GFP-positive cells imaging, 3 d; cells co-treated with 5-aza-dC sensitizer; scaled so ellipticine positive control = 100%. activation, % at 7.58 µM;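 active = mean normalized replicate activation at least 10% and every replicate at or above 10%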
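Assay system – SV40-immortalized XiGFP fibroblast cells, line 68-5-11 · Buffer or medium – DMEM supplemented with 5-aza-dC as sensitizing agent · Dosing – one concentration, pinned · Benchmarks – positive control ellipticine, 6 µM final · Times – 3 days compound exposure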
HNF4A DNA FP: change in binding of human HNF4 alpha to DNA. P41235. actives 0.3% (n = 360,000). activity change, % at 10 µM. HNF4a-FITC DNA binding, fluorescence polarization, 1 h; in the data active = activity change above about 30%, passing the limit was not always enough
TPT1 inhibitor: blocks Candida albicans tRNA 2'-phosphotransferase. actives 0.81% (n = 300,000). inhibition, % at 5 µM. recombinant caTPT1, FP RNA substrate dephosphorylation;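 active = inhibition above the mean of all tested compounds plus 3 SD, set per screening campaign, cut at about 24% in these data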
aDG glyco act: increases alpha dystroglycan glycosylation; AID 624168; Pro5-aDG cells, alpha-DG glycosylation AlphaScreen (IIH6); 0% Pro5, 100% B10-LARGE cell signal; activation, % at 10 µM; actives 0.22% (n = 360,000);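 active = activation of at least 8% versus controls, or a plate z-score of at least 8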;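 note: Pro5 are CHO cells carrying HIG-tagged alpha-DG that lacks glycosylation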
Rpn11 block: Rpn11 (human) deubiquitinase inhibition; actives 0.59% (n = 360,000); O00487; human 26S proteasome, Ub4-pepOG fluorescence polarization; 20S core pre-blocked with epoxomicin; inhibition, % at 20 µM;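 active = inhibition at 20 µM, scaled to each plate's controls, above about 33%, limit read from the data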
CSN5 deneddyl: Csn5 (human) deneddylation inhibition, single-concentration validation; shares compounds with CSN inh; Csn5 deneddylation of SCF-Nedd8OG, fluorescence polarization, 90 min; inhibition, % at 16.6 µM; actives 62% (n = 540); in the data active = inhibition above about 50%
MMP2 cntr CSN: counter-screen for CSN deneddylation inhibitors: human MMP-2 inhibition. shares compounds with CSN inh. recombinant MMP-2, FRET substrate fluorescence, 60 min. inhibition, % at 16.6 µM. actives 33% (n = 540);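 active = corrected plate-normalized z-score of 5 or more, or -5 or less, or inhibition of 15% or more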
Thrombin cntr: thrombin (bovine) inhibition, counter-screen for CSN hits; shares compounds with CSN inh; bovine thrombin cleavage of Ub4-pepOG, fluorescence polarization; inhibition, % at 16.6 µM; actives 49% (n = 540); AID 720656;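 active = inhibition at or above a set limit, with a fluorescence interference ratio between 0.5 and a set maximum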
Target sequence (P00735 whole entry, looked up): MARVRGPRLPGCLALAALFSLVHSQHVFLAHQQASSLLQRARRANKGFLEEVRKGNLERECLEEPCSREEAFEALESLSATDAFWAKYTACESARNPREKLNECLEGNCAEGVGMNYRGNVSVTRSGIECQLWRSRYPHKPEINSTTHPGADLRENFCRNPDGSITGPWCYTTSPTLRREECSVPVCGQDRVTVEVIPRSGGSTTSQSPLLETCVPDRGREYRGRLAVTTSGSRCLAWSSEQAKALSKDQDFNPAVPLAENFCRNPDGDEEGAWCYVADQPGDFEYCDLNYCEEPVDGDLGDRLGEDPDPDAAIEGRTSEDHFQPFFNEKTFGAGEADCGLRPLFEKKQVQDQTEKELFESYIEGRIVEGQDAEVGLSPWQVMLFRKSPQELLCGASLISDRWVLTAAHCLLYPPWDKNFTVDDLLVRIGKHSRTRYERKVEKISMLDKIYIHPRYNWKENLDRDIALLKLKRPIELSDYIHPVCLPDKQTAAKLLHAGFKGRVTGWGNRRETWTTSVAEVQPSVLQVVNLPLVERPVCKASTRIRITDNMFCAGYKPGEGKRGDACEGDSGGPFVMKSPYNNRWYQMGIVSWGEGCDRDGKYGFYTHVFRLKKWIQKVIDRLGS
Numbers stand for hits; i = inactive; nt = not tested or not shown; + = active, no number; ! = repeats disagree.

SMILES	CSN inh	XiGFP reactiv	HNF4A DNA FP	TPT1 inhibitor	aDG glyco act	Rpn11 block	CSN5 deneddyl	MMP2 cntr CSN	Thrombin cntr
COc1ccc(S(=O)(=O)N[C@@H]2CC[C@@H](CCNC(=O)c3ccccc3F)O[C@@H]2CO)cc1	nt	i	nt	nt	nt	nt	nt	nt	nt
Cc1ccc(-c2nn3c(C)nnc3s2)cc1NC(=O)c1ccc(-c2ccc(Cl)cc2Cl)o1	124	nt	104	i	i	+	112	i	i
COc1ccc(C2=NN(c3ccccc3)C(c3ccc(OC)c(OC)c3)C2)cc1 (stereo unspecified)	i	i	i	i	i	i	nt	nt	nt
Nc1ccc(Cn2ccc3c4c(N)nc(N)nc4ccc32)cc1	39	i	i	nt	i	i	93	i	i
c1ccc(CN(Cc2ccccc2)c2c3c(nc4ncnn24)CCC3)cc1	i	i	i	i	i	i	nt	nt	nt
Cc1ccc(C)c(S(=O)(=O)Nc2ccc3oc(C)c(C(=O)O)c3c2)c1	40	i	i	i	i	i	i	i	i
CC1=C(C(=O)OC(C)C)C(c2ccc(Cl)cc2)n2c(s/c(=C\c3ccc(OCC(=O)O)cc3)c2=O)=N1 (stereo unspecified)	84	i	i	nt	i	nt	i	i	i
CC=Cc1ccc2n(c1=O)C[C@@H]1[C@@H](CO)[C@H](C(=O)NCc3ccccc3)[C@H]2N1Cc1ccccc1OC (mixture of isomers)	nt	i	nt	nt	nt	nt	nt	nt	nt
CCN1/C(=C/C(C)=C/c2sc3ccccc3[n+]2CC)Sc2ccccc21	77	i	197	i	i	121	i	50!	113
O=C(N/N=C/c1cc(Br)c(Br)o1)c1ccc2c(c1)OCCO2	40	i	i	i	i	i	66	i	i
CCCCn1c(NS(=O)(=O)c2ccc(C)cc2)c(S(=O)(=O)c2ccccc2)c2nc3ccccc3nc21	69	i	i	i	i	i	101	i	i
Cc1c(CCC(=O)O)c(=O)oc2c(C)c3occ(-c4ccc(Br)cc4)c3cc12	39	i	i	nt	i	i	i	30	i
C[C@H]1CN([C@@H](C)CO)C(=O)Cc2cc(NC(=O)CCN3CCOCC3)ccc2O[C@@H]1CN(C)C(=O)Nc1cccc2ccccc12	nt	i	nt	nt	nt	nt	nt	nt	nt
Cc1ccc(C2c3c(C)nn(-c4ccc([N+](=O)[O-])cc4)c3N=C3C(=O)Nc4ccccc4N32)cc1 (stereo unspecified)	nt	nt	nt	i	nt	nt	nt	nt	nt
C[C@H]1CN([C@@H](C)CO)C(=O)Cc2cc(NC(=O)Nc3ccc4c(c3)OCO4)ccc2O[C@H]1CN(C)C(=O)Nc1ccccc1	nt	i	nt	nt	nt	nt	nt	nt	nt
Cc1cc(N2CCN(C)CC2)ccc1NC(=O)c1cccc(S(=O)(=O)N2CCc3ccccc3C2)c1	108	i	i	i	i	i	53	i	i
COc1ccccc1/C=N/NC(=O)c1ccc(Br)cc1	i	i	i	i	i	i	nt	nt	nt
NC1=NC(=O)/C(=C\c2ccco2)S1	36	i	i	i	i	i	70	17	i
COc1ccc(CN(C)C[C@@H]2Oc3c(NC(=O)CCCCCC(=O)Nc4ccccc4N)cccc3C(=O)N([C@@H](C)CO)C[C@H]2C)cc1	nt	i	nt	nt	nt	nt	nt	nt	nt
O=C1/C(=C/c2cccs2)CCC/C1=C\c1cccs1	43	i	i	i	i	i	92	i	i
O=C1NC(=S)N(C(=O)c2ccc(F)cc2)/C1=C/c1cccnc1	i	i	i	i	i	i	nt	nt	nt
O=C(N/N=C\C=C\c1ccco1)c1cc(-c2ccc3ccccc3c2)n[nH]1	43	i	i	i	i	i	96	i	i
O=C(N/N=C/c1ccc(Cl)cc1Cl)c1ccncc1	i	i	i	i	i	i	nt	nt	nt
COc1ccc(/C=C(\C#N)C(=O)N2CCOCC2)cc1Br	i	nt	i	i	i	i	nt	nt	nt

Screening data deposited in PubChem by several laboratories.
